Published values pooled from the literature.
Each line is one published result; the experiments were not run side by side.
Organism: Plasmodium falciparum
Observed: parasite growth

Structure (SMILES)	test	test system	conditions	measurement	result
CCn1cc(-c2ccnn2C)c(=O)c2cc(F)c(N3CCC(C)CC3)cc21	–	3D7	72 h, blood stage	EC50	> 10000 nM
CCN(CC)CCCC(C)Nc1ccnc2cc(Cl)ccc12 (centres unmarked)	–	D6	blood stage	IC50	10 nM
CCCC1CCN(c2cc3c(cc2F)c(=O)c(C(=O)OCC)cn3CC)CC1	–	3D7	72 h, blood stage	EC50	30 nM
O=C(Nc1c(F)cccc1C(=O)O)c1ccc(-c2ccccc2)cc1	SYBR Green	NF54	10 µM, 96 h, blood stage	inhibition	6.4%
CN1CCN(c2nccc(Nc3ccc4c(Nc5cnccn5)ccnc4c3)n2)CC1	–	D6	drug-resistant strain, blood stage	EC50	180 nM
CCNC(=O)c1cn(CC)c2cc(N3CCC(C)CC3)c(F)cc2c1=O	–	3D7	72 h, blood stage	EC50	477 nM
Cc1ccc(Nc2ccnc3cc(-c4ccc(S(=O)(=O)N5CCN(C)CC5)cc4)ccc23)cc1Cl	–	D6	drug-resistant strain, blood stage	EC50	64 nM
CCn1cc(-c2nc(C)no2)c(=O)c2cc(F)c(N3CCC(C)CC3)cc21	–	3D7	blood stage	EC50	7.62 nM
CN1CCN(S(=O)(=O)c2ccc(-c3ccc4c(Nc5ccc6[nH]nnc6c5)ccnc4c3)cc2)CC1	–	D6	drug-resistant strain, blood stage	EC50	27 nM
O=C(Nc1cc(F)ccc1C(=O)O)c1ccc(-c2ccccc2)cc1	–	NF54	2 µM, 48 h, gametocyte	inhibition	13.8%
O=C(c1ccc(Nc2nccc(-c3ccc4ccccc4c3)n2)cc1)N1CCC(N2CCCC2)CC1	SYBR Green	3D7	1 µM, blood stage	inhibition	> 75%
Cc1cccc(C(=O)O)c1NC(=O)c1cccc(-c2ccccc2)c1	–	NF54	2 µM, 48 h, gametocyte	inhibition	31.8%
CCOC(=O)c1cn(CC)c2cc(N3CCC(C)CC3)c(F)cc2c1=O	–	3D7	72 h, blood stage	EC50	28 nM
COc1ccc(Nc2ccnc3cc(-c4ccc(S(=O)(=O)N5CCN(C)CC5)cc4)ccc23)cc1Cl	–	D6	drug-resistant strain, blood stage	EC50	12 nM
Cc1ccc(-c2ccccc2C(=O)Nc2c(C)cccc2C(=O)O)cc1	SYBR Green	NF54	10 µM, 96 h, blood stage	inhibition	8.4%
CN1CCN(c2ccnc(Nc3ccc4c(Nc5ccc(OCc6cccc(F)c6)c(Cl)c5)ccnc4c3)n2)CC1	–	D6	drug-resistant strain, blood stage	EC50	25 nM
O=C(Nc1ccc(F)cc1C(=O)O)c1ccc(-c2ccccc2)cc1	–	NF54	2 µM, 48 h, gametocyte	inhibition	43.5%
